Data as given in PMC3149845 (The Journal of neuroscience : the official journal of the …, 2011).
Positions count from the first letter of the chain named. Entries after “also recorded” stand apart in the source; their conditions may differ. Peptide text beside a SMILES is read from it.

Legend:
[1] = target: T1, hTas1R2:S40T+hTas1R3 (Homo sapiens, UniProt Q8TE23, S40T); test: Ca2+ mobilization, mutated human receptor; format: cell-based; settings: aspartame 10mM, neotame 1mM, sucralose 2 mM; compared with hTas1R2/hTas1R3
T1 sequence (Q8TE23 20-839 S40T): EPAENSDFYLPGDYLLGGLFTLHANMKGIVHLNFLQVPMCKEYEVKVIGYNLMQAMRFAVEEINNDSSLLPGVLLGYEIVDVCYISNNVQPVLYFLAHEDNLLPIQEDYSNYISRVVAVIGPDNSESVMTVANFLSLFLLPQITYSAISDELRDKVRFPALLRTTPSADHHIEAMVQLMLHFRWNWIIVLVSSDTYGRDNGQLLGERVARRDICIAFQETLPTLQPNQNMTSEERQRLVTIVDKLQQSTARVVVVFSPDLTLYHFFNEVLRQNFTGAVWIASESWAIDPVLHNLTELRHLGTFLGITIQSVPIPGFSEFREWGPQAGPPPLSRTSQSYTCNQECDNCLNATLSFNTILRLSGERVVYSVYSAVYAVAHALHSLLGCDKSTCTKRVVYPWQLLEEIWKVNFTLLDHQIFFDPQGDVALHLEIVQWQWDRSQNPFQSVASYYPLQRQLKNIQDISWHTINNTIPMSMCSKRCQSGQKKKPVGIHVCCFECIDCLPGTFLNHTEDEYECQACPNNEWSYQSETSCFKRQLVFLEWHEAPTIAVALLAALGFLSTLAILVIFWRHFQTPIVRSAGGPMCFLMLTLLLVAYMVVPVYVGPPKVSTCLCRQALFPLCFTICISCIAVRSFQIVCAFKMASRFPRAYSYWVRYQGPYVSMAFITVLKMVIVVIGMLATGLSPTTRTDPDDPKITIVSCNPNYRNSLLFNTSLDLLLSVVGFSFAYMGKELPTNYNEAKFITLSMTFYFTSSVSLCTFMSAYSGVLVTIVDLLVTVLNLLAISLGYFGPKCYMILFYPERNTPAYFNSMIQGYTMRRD
T1 sequence (Q7RTX0 21-852 partner): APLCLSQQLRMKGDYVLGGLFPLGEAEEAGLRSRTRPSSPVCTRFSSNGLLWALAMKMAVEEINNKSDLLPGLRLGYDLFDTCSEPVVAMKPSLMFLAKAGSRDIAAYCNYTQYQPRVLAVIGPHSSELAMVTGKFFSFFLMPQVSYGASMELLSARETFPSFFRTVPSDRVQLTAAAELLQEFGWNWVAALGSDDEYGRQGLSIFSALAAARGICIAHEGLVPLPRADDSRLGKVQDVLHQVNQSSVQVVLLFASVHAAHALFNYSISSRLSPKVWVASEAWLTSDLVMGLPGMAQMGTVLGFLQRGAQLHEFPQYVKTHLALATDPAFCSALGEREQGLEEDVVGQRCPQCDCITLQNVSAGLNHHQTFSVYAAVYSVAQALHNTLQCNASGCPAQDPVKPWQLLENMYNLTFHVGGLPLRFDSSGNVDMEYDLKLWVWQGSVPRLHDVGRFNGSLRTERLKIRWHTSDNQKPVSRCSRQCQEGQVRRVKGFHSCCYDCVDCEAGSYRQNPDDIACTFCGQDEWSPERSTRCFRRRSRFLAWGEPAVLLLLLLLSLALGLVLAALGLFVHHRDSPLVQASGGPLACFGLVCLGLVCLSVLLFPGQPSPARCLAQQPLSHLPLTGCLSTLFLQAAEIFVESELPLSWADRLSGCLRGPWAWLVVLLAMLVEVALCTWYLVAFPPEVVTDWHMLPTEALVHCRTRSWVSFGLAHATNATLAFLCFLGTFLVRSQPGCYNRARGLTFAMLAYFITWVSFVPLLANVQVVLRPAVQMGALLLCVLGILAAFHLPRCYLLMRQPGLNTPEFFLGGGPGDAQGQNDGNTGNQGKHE
Procedure, shortened: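 HEK293E cells grown at 37°C in Opti-MEM with 5% FBS and seeded at 50,000/well. Cells co-lipofected with Tas1R plasmids and Gα16-gust44 (0.06 μg each per well); medium changed at 20 h, assayed 24 h later. Cells loaded 1 h with Fluo-4 AM in HEPES-buffered HBSS. Tastant added at 30 s; fluorescence (ex 488/em 525 nm) read every 2 s for 150 s more. ΔF/F normalised to human receptor maximal sucralose response; mean ± SEM, three independent experiments.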

[2] = target: T2, hTas1R2/smTas1R3 (Homo sapiens, UniProt Q8TE23); test: Ca2+ mobilization, mismatched receptor; format: cell-based, human/squirrel monkey; settings: aspartame 10mM, neotame 1mM, sucralose 2 mM, D-tryptophan 5mM, sucrose 150mM; vs control / wild type human receptor
T2 sequence (Q8TE23 20-839): T1 sequence (Q8TE23 20-839 S40T) with T21S
Procedure, shortened: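 Transfected HEK293E cells (50,000/well; 0.06 μg Tas1R plasmid and 0.06 μg Gα16-gust44 per well) were medium-changed at 20 h, then loaded after 24 h with 3 μM Fluo-4 AM in HBSS/20 mM HEPES for 1 h. Tastant added 30 s into scan; fluorescence (ex 488/em 525 nm) read every 2 s for 150 s. ΔF/F normalized to the hTas1R2/hTas1R3 sucralose response; three independent experiments; unpaired t test.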

## COC(=O)[C@H](Cc1ccccc1)NC(=O)[C@@H](N)CC(=O)O [aspartame, L-α-aspartly-L-phenylalanine methyl ester] (H-Asp-Phe-OMe)
[1]
  calcium response to sweetener: abolished
[2]
  calcium response to sweetener: able to respond; also recorded: reduced responses

## OC[C@H]1O[C@H](O[C@]2(CCl)O[C@H](CCl)[C@@H](O)[C@@H]2O)[C@H](O)[C@@H](O)[C@H]1Cl [sucralose]
[1]
  calcium response to sweetener: significantly reduced
[2]
  calcium response to sweetener: reduced responses

## COC(=O)[C@H](Cc1ccccc1)NC(=O)[C@H](CC(=O)O)NCCC(C)(C)C [neotame]
[1]
  calcium response to sweetener: did not affect significantly
[2]
  calcium response to sweetener: able to respond
